This note sets out measurements from ChEMBL document CHEMBL1125286, “Zatosetron, a potent, selective, and long-acting 5HT3 receptor antagonist: synthesis and structure-activity relationships” (J Med Chem, 1992).

Experiment [1] addresses T1, Serotonin 3 (5-HT3) receptor (Rattus norvegicus) (UniProt P35563+Q9JJ16). As to the kind of experiment: 5-hydroxytryptamine 3 receptor antagonistic activity measured by inhibition of 5-HT-induced bradycardia (iv administration 10 ug/kg dose in urethane-anesthetized rats). It is filed as functional, organism-based. A digest of the protocol:
(§1)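 Urethane-anesthetized rats. First 5HT challenge 30 μg/kg iv gives a transient bradycardia. Once heart rate is back at steady state (≤5 min), test compound or saline goes in via the femoral vein. 5HT 30 μg/kg iv is repeated 15 min later. % inhibition is the difference between first and second bradycardia at peak, each animal its own control. Means ± SEM, groups of 3–16 rats.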

Experiment [2] concerns the target T1, Serotonin 3 (5-HT3) receptor (Rattus norvegicus). As to the kind of experiment: 5-hydroxytryptamine 3 receptor antagonistic activity as inhibition of 5-HT-induced bradycardia after iv administration of 100 ug/kg dose in urethane-anesthetized rats. It is filed as functional, organism-based. A digest of the protocol: as §1
Experiment [3] has the same target. As to the kind of experiment: 5-hydroxytryptamine 3 receptor antagonistic activity was measured by the inhibition of 5H+ T-induced bradycardia after iv administration of 3 ug/kg dose in urethane-anesthetized rats. In kind it is functional, organism-based. In short, it runs like this: (§2)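 Urethane-anesthetized rats; antagonist or saline given iv via femoral vein after heart rate settled (≤5 min) from an initial 5HT challenge (30 µg/kg iv). 5HT was given again 15 min later. Peak bradycardia measured, each rat its own control; % inhibition = difference between first and second responses. Groups of 3–16 rats, means ± SEM.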

For experiment [4] the target is unchanged. As to the kind of experiment: 5-hydroxytryptamine 3 receptor antagonistic activity was measured by the inhibition of 5H+ T-induced bradycardia after iv administration of 1000 ug/kg dose in urethane-anesthetized rats. It is filed as functional, organism-based. A digest of the protocol: as §1
Experiment [5] has the same target. As to the kind of experiment: Compound was tested for the inhibition of 5-HT-induced bradycardia after intravenous administration of 0.3 ug/kg dose in urethane-anesthetized rats. It is filed as functional, organism-based. A digest of the protocol:
as §2

Experiment [6] has the same target. As to the kind of experiment: Compound was tested for the inhibition of 5-HT-induced bradycardia after intravenous administration of 1 ug/kg dose in urethane-anesthetized rats. It is filed as functional, organism-based. In short, it runs like this: as §2
For experiment [7] the target is unchanged. As to the kind of experiment: Compound was tested for the inhibition of 5-HT-induced bradycardia after peroral administration of 100 ug/kg dose in urethane-anesthetized rats. It is filed as functional, organism-based. A digest of the protocol: (§3)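 Fasted rats gavaged (5 mL/kg) with antagonist or vehicle (distilled water). Urethane anesthesia and surgical preparation followed, 15–20 min before 5HT challenge. 5HT 30 µg/kg iv given 1 h after dosing, with vehicle-treated rats as controls. Peak % inhibition of bradycardia in groups of 3–11, means ± SEM.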

Experiment [8] shares this target. The experiment in a line: Compound was tested for the inhibition of 5-HT-induced bradycardia after peroral administration of 1000 ug/kg dose in urethane-anesthetized rats. In kind it is functional, organism-based. In short, it runs like this: as §3
For experiment [9] the target is unchanged. The experiment in a line: Compound was tested for the inhibition of 5-HT-induced bradycardia after peroral administration of 30 ug/kg dose in urethane-anesthetized rats. It is filed as functional, organism-based. In short, it runs like this: as §3
Experiment [10] has the same target. As to the kind of experiment: Compound was tested for the inhibition of 5-HT-induced bradycardia after peroral administration of 300 ug/kg dose in urethane-anesthetized rats. It is filed as functional, organism-based. A digest of the protocol:
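Fasted rats dosed by gavage (5 mL/kg) with compound or distilled-water vehicle. Urethane anesthesia and surgical preparation 15–20 min before challenge. 5HT 0.03 mg/kg iv given 1 h after dosing. Peak bradycardia is compared with vehicle-treated controls. Means ± SEM, groups of 3–11 rats.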

For experiment [11] the target is unchanged. As to the kind of experiment: Inhibition of 5-HT-induced bradycardia by 5-hydroxytryptamine 3+. In kind it is functional.
Experiment [12] shares this target. As to the kind of experiment: Compound was tested for the inhibition of 5-HT-induced bradycardia after peroral administration of 0.1 mg/kg at 0.5 hours in urethane-anesthetized rats. In kind it is functional, organism-based. Also noted: dose 0.1 mg/kg. The following applies: at 0.1 mg/kg. A digest of the protocol:
(§4)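 Duration study: antagonist or vehicle gavaged to conscious fasted rats (5 mL/kg). Rats were urethane-anesthetized and surgically prepared, then challenged with 5HT 0.03 mg/kg iv at the stated time after dosing. Vehicle-treated rats served as controls. Peak inhibition of bradycardia recorded in groups of 3–11, means ± SEM.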

The target is the same in experiment [13]. The experiment in a line: Compound was tested for the inhibition of 5-HT-induced bradycardia after peroral administration of 0.1 mg/kg at 1 hour in urethane-anesthetized rats. In kind it is functional, organism-based. Also noted: dose 0.1 mg/kg. The following applies: at 0.1 mg/kg. A digest of the protocol:
as §4

The target is the same in experiment [14]. As to the kind of experiment: Compound was tested for the inhibition of 5-HT-induced bradycardia after peroral administration of 0.1 mg/kg at 16 hours in urethane-anesthetized rats. It is filed as functional, organism-based. The following applies: at 0.1 mg/kg. Also noted: dose 0.1 mg/kg. A digest of the protocol: as §4
Experiment [15] shares this target. As to the kind of experiment: Compound was tested for the inhibition of 5-HT-induced bradycardia after peroral administration of 0.1 mg/kg at 3 hours in urethane-anesthetized rats. It is filed as functional, organism-based. Also noted: dose 0.1 mg/kg. The following applies: at 0.1 mg/kg. In short, it runs like this:
as §4

Experiment [16] shares this target. The experiment in a line: Compound was tested for the inhibition of 5-HT-induced bradycardia after peroral administration of 0.1 mg/kg at 6 hours in urethane-anesthetized rats. The following applies: at 0.1 mg/kg. Also on record: dose 0.1 mg/kg. It is filed as functional, organism-based. A digest of the protocol: as §4
Experiment [17] has as its system Serotonin 3 receptor (Cavia porcellus). As to the kind of experiment: In vitro binding affinity was measured for 5-hydroxytryptamine 3 receptor in the guinea pig ileum.
For experiment [18], the target named is T1, Serotonin 3 (5-HT3) receptor (Rattus norvegicus). The experiment in a line: Compound was tested for the inhibition of 5-HT-induced bradycardia after peroral administration in urethane-anesthetized rats.

Regarding `CN1C2CCC1CC(NC(=O)c1cc(O)cc3c1OC(C)(C)C3)C2` (stereo not given), in experiment [1], the inhibition (in general, the relative decrease from the control value, in per cent) is 54.7%.

In [1], `CN1C2CCC1CC(NC(=O)c1cc(F)cc3c1OC(C)(C)C3)C2` (stereo not given) registered an inhibition of 71.7%.

Take `Cc1cc2c(c(C(=O)OC3CC4CCC(C3)N4C)c1)OCC2` (stereo not given): the inhibition was 28.8% in [1] and 67.2% in experiment [2].

On to `CN1C2CCC1CC(OC(=O)c1cccc3c1OC(C)(C)C3)C2` (stereo not given), for which the inhibition in experiment [1] came out at 38%; in [3], 20.8%.

Take `COc1cc2c(c(C(=O)NC3CC4CCC(C3)N4C)c1)OC(C)(C)C2` (stereo not given): in [1], the inhibition came out at 2.9%.

Take `Cc1cc2c(c(C(=O)NC3CC4CCC(C3)N4C)c1)OC(C)(C)C2` (stereo not given): the inhibition in experiment [1] stood at 87.1%; in [3], 11.2%.

Take `CC1Cc2cc(F)cc(C(=O)OC3CC4CCC(C3)N4C)c2O1` (stereo not given): the inhibition in [1] was 32.2%.

In the case of `CN1C2CCC1CC(NC(=O)c1c(Cl)ccc3c1OC(C)(C)C3)C2` (stereo not given), the inhibition in experiment [1] worked out at 0.8%.

As to `CC1Cc2cccc(C(=O)NC3CC4CCC(C3)N4C)c2O1` (stereo not given), the inhibition is 22.3% in experiment [1] and 87.6% in experiment [2].

For `CN1[C@@H]2CC[C@H]1C[C@@H](OC(=O)c1cc(Cl)cc(Cl)c1)C2`, the inhibition in experiment [1] turned out to be 9.7%; in experiment [2], 71.4%.

Regarding `Cc1coc2c(C(=O)OC3CC4CCC(C3)N4C)cccc12` (stereo not given), in [1], the inhibition is 7.7%.

Turning to `CN1C2CCC1CC(OC(=O)c1cccc3c1OCC3)C2` (stereo not given), the inhibition in [1] worked out at 27%; in experiment [2], 51.2%.

In the case of `CN1C2CCC1CC(OC(=O)c1cccc3c1Cc1ccccc1-3)C2` (stereo not given), the inhibition in experiment [4] was determined as 51%.

For `COc1cc2c(c(C(=O)OC3CC4CCC(C3)N4C)c1)OC(C)C2` (stereo not given), the inhibition in experiment [1] was found to be 4.1%.

Take `CN1C2CCC1CC(CC(=O)c1ccccc1)C2` (stereo not given): the inhibition in experiment [2] worked out at 31.3%.

In the case of `CC1Cc2cc(Cl)cc(C(=O)NC3CC4CCC(C3)N4C)c2O1` (stereo not given), the inhibition worked out at 80% in experiment [1]; 79.8% in experiment [3]; 11% in experiment [5]; 58.1% in experiment [6]; 74.6% in experiment [7]; 94.6% in experiment [8]. Moreover, the inhibition in [9] was determined as 21.9%; in experiment [10], 89.7%; in experiment [12], 87%; in experiment [13] it was 74.6%; in [14], 0%; in experiment [15], 75.2%. For the same compound, in [16], the inhibition is 71.4%. The ED50 (in general, the midpoint of the dose-response relation) in experiment [11] amounted to 0.001 mg/kg; in experiment [18], 0.063 mg/kg. The same compound displayed a -Log KB in [17] of 8.27.

Compound `CN1C2CCC1CC(NC(=O)c1ccc3c(c1)OC(C)(C)C3)C2` (stereo not given) registered an inhibition in experiment [1] of 0%.

With `CN1C2CCC1CC(NC(=O)c1cc(Br)cc3c1OC(C)(C)C3)C2` (stereo not given), the inhibition in experiment [1] turned out to be 68.7%; in experiment [3], 15.9%.
